Source: ChEMBL document CHEMBL1795271, “7-Alkyl-N(2)-substituted-3-deazaguanines. Synthesis, DNA polymerase III inhibition and antibacterial activity” (Bioorg Med Chem Lett, 2011)
In brackets after ≈: the same amount, converted by molar mass.

What was measured:
[1] = Inhibition of Bacillus subtilis DNA polymerase 3C assessed as incorporation of [3H]TMP into activated calf thymus DNA incubated with dATP, dCTP and [3H]TTP in absence of dGTP
Procedure, shortened: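 Recombinant B. subtilis pol IIIC assayed on activated calf thymus DNA with dATP, dCTP and [³H]TTP, without competitor dGTP. Read-out was [³H]TMP incorporation. Ki values are averages of at least two independent experiments.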

[2] = (§1) Inhibition of Bacillus subtilis DNA polymerase 3E assessed as incorporation of [3H]TMP into activated calf thymus DNA incubated with dATP, dCTP and [3H]TTP in absence of dGTP
Procedure, shortened: (§2)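 Enzymes: recombinant B. subtilis pol IIIE and E. coli three-subunit pol III core. Each was assayed with activated calf thymus DNA, dATP, dCTP and [3H]TTP, without the competitor dGTP. [3H]TMP incorporation was measured and Ki derived. Values are averages of at least two independent experiments.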

[3] = tested on: Staphylococcus aureus; assay: Antibacterial activity against Staphylococcus aureus ATCC 25923 after 16 to 24 hrs by twofold serial dilution method; assay type: functional
[4] = tested on: Staphylococcus aureus; assay: Antibacterial activity against Staphylococcus aureus ATCC 13709 (Smith) after 16 to 24 hrs by twofold serial dilution method; assay type: functional
[5] = tested on: Staphylococcus aureus; assay: Antibacterial activity against methicillin-resistant Staphylococcus aureus ATCC 1094 after 16 to 24 hrs by twofold serial dilution method; assay type: functional
[6] = tested on: Enterococcus faecalis; assay: Antibacterial activity against Enterococcus faecalis ATCC 29212 after 16 to 24 hrs by twofold serial dilution method; assay type: functional
[7] = tested on: Enterococcus faecium; assay: Antibacterial activity against Enterococcus faecium ATCC 19434 after 16 to 24 hrs by twofold serial dilution method; assay type: functional
[8] = tested on: Escherichia coli; assay: Antibacterial activity against Escherichia coli J-53 after 16 to 24 hrs by twofold serial dilution method; assay type: functional
[9] = tested on: Bacillus subtilis; assay: Antibacterial activity against Bacillus subtilis BD54 after 16 to 24 hrs by twofold serial dilution method; assay type: functional
[10] = tested on: Enterococcus faecalis; assay: Antibacterial activity against vancomycin-resistant Enterococcus faecalis after 16 to 24 hrs by twofold serial dilution method
[11] = tested on: Bacillus subtilis; assay: as §1; design: concentration or dose not given beside the values; details: concentration not given here; procedure, shortened: as §2

Structure (SMILES) | Ki [1] [nM] | Ki [2] [nM] | MIC [3] [µg/mL] | MIC [4] [µg/mL] | MIC [5] [µg/mL] | MIC [6] [µg/mL] | MIC [7] [µg/mL] | MIC [8] [µg/mL] | MIC [9] [µg/mL] | MIC [10] [µg/mL] | inhibition [11] [%]
COCCCCn1cnc2cc(NCc3ccc(Cl)c(Cl)c3)[nH]c(=O)c21 | 190 | 370 | 5 (≈ 12.6 µM) | 3.75 (≈ 9.49 µM) | 2.5 (≈ 6.32 µM) | 5 (≈ 12.6 µM) | 5 (≈ 12.6 µM) | > 80 | 0.625 (≈ 1.58 µM) | 2.5 (≈ 6.32 µM) | 
CC(=O)NC[C@H]1CN(c2ccc(N3CCOCC3)c(F)c2)C(=O)O1 [LINEZOLID] |  |  | 1.25 (≈ 3.71 µM) | 2.5 (≈ 7.41 µM) |  |  | 2.5 (≈ 7.41 µM) | > 80 | 0.625 (≈ 1.85 µM) | 1.25 (≈ 3.71 µM) | 
COCCCCCn1nnc2cc(NCc3ccc(Cl)c(Cl)c3)[nH]c(=O)c21 |  |  |  | 7.5 (≈ 18.3 µM) | 7.5 (≈ 18.3 µM) |  |  | > 80 | 2.5 (≈ 6.09 µM) | 10 (≈ 24.4 µM) | 
OCCCCn1cnc2nc(NCc3ccc(Cl)c(Cl)c3)nc(O)c21 |  |  | 30 (≈ 78.5 µM) | 25 (≈ 65.4 µM) | 30 (≈ 78.5 µM) | 10 (≈ 26.2 µM) | 7.5 (≈ 19.6 µM) | > 80 | 15 (≈ 39.2 µM) | 3.75 (≈ 9.81 µM) | 
COCCCCn1c(C)nc2c(=O)[nH]c(NCc3ccc(Cl)c(Cl)c3)cc21 |  |  | > 80 | > 80 | > 80 | > 80 |  | > 80 | > 80 | > 80 | 
CN[C@H](CC(C)C)C(=O)N[C@H]1C(=O)N[C@@H](CC(N)=O)C(=O)N[C@H]2C(=O)N[C@H]3C(=O)N[C@H](C(=O)N[C@H](C(=O)O)c4cc(O)cc(O)c4-c4cc3ccc4O)[C@H](O)c3ccc(c(Cl)c3)Oc3cc2cc(c3O[C@@H]2O[C@H](CO)[C@@H](O)[C@H](O)[C@H]2O[C@H]2C[C@](C)(N)[C@H](O)[C@H](C)O2)Oc2ccc(cc2Cl)[C@H]1O [VANCOMYCIN] |  |  |  |  | 0.625 (≈ 0.431 µM) | 0.625 (≈ 0.431 µM) | 1.25 (≈ 0.863 µM) | > 20 |  | > 20 | 
OCCCCCn1cnc2nc(NCc3ccc(Cl)c(Cl)c3)nc(O)c21 |  |  | 20 (≈ 50.5 µM) |  | 10 (≈ 25.2 µM) |  |  | > 80 |  | 5 (≈ 12.6 µM) | 
O=c1[nH]c(NCc2ccc(Cl)c(Cl)c2)cc2ncn(CCCCN3CCOCC3)c12 | 94 | 200 | 20 (≈ 44.4 µM) |  | 20 (≈ 44.4 µM) | 20 (≈ 44.4 µM) | 15 (≈ 33.3 µM) | > 80 | 7.5 (≈ 16.7 µM) | 10 (≈ 22.2 µM) | 
CCc1cc(Nc2cc3ncn(CCCCOC)c3c(=O)[nH]2)ccc1C | 1500 |  |  |  |  |  |  | > 80 | 2.5 (≈ 7.05 µM) | 10 (≈ 28.2 µM) | < 10
Oc1nc(NCc2ccc(Cl)c(Cl)c2)nc2ncn(CCCCN3CCOCC3)c12 |  |  | 20 (≈ 44.3 µM) |  | 40 (≈ 88.6 µM) | 10 (≈ 22.2 µM) | 10 (≈ 22.2 µM) | > 80 | 10 (≈ 22.2 µM) | 5 (≈ 11.1 µM) | 
O=C(O)c1cn(C2CC2)c2cc(N3CCNCC3)c(F)cc2c1=O [CIPROFLOXACIN] |  |  | 0.156 (≈ 0.471 µM) | 0.078 (≈ 0.235 µM) | > 20 |  | 5 (≈ 15.1 µM) | 0.313 (≈ 0.945 µM) | 0.078 (≈ 0.235 µM) |  | 
O=c1[nH]c(NCc2ccc(Cl)c(Cl)c2)cc2ncn(CCCCCN3CCOCC3)c12 |  |  | 20 (≈ 43.1 µM) | 20 (≈ 43.1 µM) | 20 (≈ 43.1 µM) | 20 (≈ 43.1 µM) | 20 (≈ 43.1 µM) | > 80 | 10 (≈ 21.5 µM) | 15 (≈ 32.3 µM) | 
COCCCCn1cnc2nc(NCc3ccc(Cl)c(Cl)c3)[nH]c(=O)c21 | 190 |  | 3.7 (≈ 9.34 µM) | 3.7 (≈ 9.34 µM) | 1.25 (≈ 3.15 µM) | 2.5 (≈ 6.31 µM) | 2.5 (≈ 6.31 µM) | > 80 | 1.4 (≈ 3.53 µM) | 2.5 (≈ 6.31 µM) | 
O=c1[nH]c(NCc2ccc(Cl)c(Cl)c2)cc2c1ncn2CCCCN1CCOCC1 | 50000 | 54000 | > 40 | > 40 | > 40 | > 40 |  | > 40 | > 40 | > 40 | 
CCc1cc(Nc2nc(O)c3c(ncn3CCCCCO)n2)ccc1C |  |  | 20 (≈ 56.3 µM) | 20 (≈ 56.3 µM) | 20 (≈ 56.3 µM) | 10 (≈ 28.1 µM) | 10 (≈ 28.1 µM) | > 80 | 20 (≈ 56.3 µM) | 5 (≈ 14.1 µM) | 
